VIM-2 inhibitor – blocks Pseudomonas aeruginosa VIM-2 metallo-beta-lactamase. inhibition, % at 5.6 µM. 290,000 compounds, 0.89% hits. purified VIM-2, nitrocefin hydrolysis, epi-absorbance fluorescence;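 active = inhibition above the mean of all tested compounds plus 3 SD, cutoff set per screening run, cut at about 7.5% in these data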;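 note: red hydrolysis product quenches plate fluorescence so inhibitors raise well fluorescence; 0% = enzyme with DMSO and 100% = DMSO without enzyme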
NS3 helicase inh – HCV NS3 helicase inhibition. NS3 helicase DNA unwinding, Cy5 molecular beacon fluorescence. inhibition, % at 10.9 µM. 290,000 compounds, 0.56% hits. AID 1800;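 active = inhibition above the mean of all tested compounds plus 3 SD, set per campaign, cut at about 35% in these data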;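 note: 0% = DMSO wells and 100% = thioflavine S control wells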
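test system = hepatitis C virus NS3 helicase domain fragment enzyme | reagent = annealed dual-labelled DNA beacon duplex, ATP-started | times = 1 h at 25 °C | detection = Cy5 fluorescence, 0 and 60 min reads | read-out basis = percent inhibition from t60/t0 fluorescence ratio | control set = DMSO and thioflavine S | replication = one well per compound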
IMP-1 inh – inhibitors of Pseudomonas aeruginosa IMP-1 metallo-beta-lactamase; purified IMP-1, nitrocefin hydrolysis, epi-absorbance fluorescence; inhibition, % at 5.6 µM; 290,000 compounds, 0.45% hits;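 active = inhibition above the mean plus 3 SD of all compounds in the same screening run, cut at about 4.5% in these data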;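 note: 0% = IMP-1 with DMSO and 100% = DMSO wells lacking enzyme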
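System: purified recombinant IMP-1 beta-lactamase. Medium: Zinc- and detergent-supplemented HEPES buffer, pH 7.1. Compound: one 5.6 µM dose […]. Schedule: 15 min preincubation plus 25 min reaction at 25 °C. Technique: Epi-absorbance fluorescence, 480 nm excitation, 530 nm emission.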
FID counter – counter-screen for HCV NS3 helicase inhibitors: DNA intercalator displacement; DNA fluorescent intercalator displacement, fluorescence; inhibition, % at 7.9 µM; 290,000 compounds, 0.17% hits; AID 1845; in the data active = inhibition above about 37%;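 note: 0% = vehicle and 100% = reference compound; higher means more ethidium bromide displaced from hairpin DNA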
The depositor's hits bear a star. In the library only some 1.9% were active in any assay of this set; here they are far more common.

SMILES | VIM-2 inhibitor | NS3 helicase inh | IMP-1 inh | FID counter
O=C(O)c1cccc(N2C(=O)c3cccc4c(Cl)ccc(c34)C2=O)c1 | -0.4 | -9.7 | -3.1 | -4.8
COc1ccc(CCN(C)C(=O)CSc2nnnn2C)cc1OC | 0.3 | 1.9 | -2.9 | -2.3
COc1cc(C=O)ccc1Oc1nc(Nc2ccc(F)cc2F)nc(N2CCOCC2)n1 | -1.1 | 4.4 | -3.0 | -16.5
NC(=S)Nc1ccc(S(=O)(=O)c2ccc(NC(N)=S)cc2)cc1 | -4.5 | -2.4 | 10.6* | -3.5
Cc1ccc(CNc2ccc3nnc(-c4ccccc4)n3n2)cc1 | -4.2 | -12.3 | -2.7 | -9.6
CCCN1C2CCCC1CC(NC(=O)c1cc(OC)cc(OC)c1)C2 (configuration not stated) | -1.0 | -8.9 | 2.0 | -4.4
CC1=CC2=C(OC1N(C)C)c1cccc3cccc(c13)C2=O (configuration not stated) | 3.4 | 7.0 | 7.3* | 1.6
COc1ccccc1-c1cc(C(F)(F)F)n2ncc(C(=O)N3CCc4ccccc4C3)c2n1 | 1.1 | -3.6 | -0.9 | -41.0
Cc1ccccc1NC(=S)NCc1ccc2c(c1)cc(C)n2C | -4.8 | 2.4 | 42.9* | -2.3
Cc1cc2nnc(SCCCCN3C(=O)c4ccccc4C3=O)n2c2ccccc12 | -3.6 | 4.8 | -2.9 | -8.1
COc1cc(C(=O)NCCC(=O)NC(C)CCc2ccccc2)cc(OC)c1OC (configuration not stated) | 0.2 | 0.0 | -3.6 | -35.5
Cn1nccc1NC(=O)Nc1cccc(Cl)c1 | -2.4 | -21.7 | -2.2 | -2.4
CC(=O)c1cccc(Nc2cc(C)nc3ccc(C)cc23)c1 | 9.8* | -12.0 | -4.8 | 8.6
CCOc1ccc2c(c1)c1nc3ccccc3nc1n2C | 8.4* | -6.5 | 0.0 | -15.9
CC(=O)c1cccc(Nc2cc(C)nc3c(C)cc(C)cc23)c1 | 10.0* | -0.5 | -3.1 | 5.3
Cn1c(=O)c2c(nc(SCC(=O)N3CCCCCC3)n2C)n(C)c1=O | 0.5 | 5.5 | -2.9 | -11.1
Cc1cccc(C)c1OCC(=O)OC/C(O)=C(\C#N)c1nc2ccccc2[nH]1 | 4.0 | 5.0 | -1.9 | -15.5
CCCc1[nH][nH]c(=O)c1C(c1ccc(Br)cc1)C(C#N)C#N (configuration not stated) | 8.8* | 4.8 | -2.4 | -7.2
Cc1ccc(N2C(=O)C3CCC(C)(C2=O)C3(C)C)cc1 (configuration not stated) | 0.2 | -3.3 | -2.1 | -1.6
COc1ccc(CNC(=O)C(OC(C)=O)c2ccccn2)cc1 (configuration not stated) | -1.2 | 3.8 | 5.8* | -10.1
O=C(CN(C(=O)c1csnn1)c1ccccc1F)NC1CCCCC1 | -3.5 | 11.1 | 0.6 | -7.0
O=C(c1cccc(F)c1)N1CCN(C(=O)C(c2ccccc2)c2ccccc2)CC1 | -1.2 | 2.0 | -2.1 | -37.7
COc1ccc(CNCCC(c2ccc(F)cc2)c2ccc(OC(C)C)cc2)cc1OC (configuration not stated) | 0.1 | -75.3 | -1.9 | 37.8*
c1cnc(SCCOc2cccc3ccccc23)nc1 | -1.5 | -4.1 | 4.8* | -4.4
CCOc1ccccc1-c1nnc(SCC(=O)NC2CC2)n1CC | -2.4 | 7.6 | -2.8 | -5.8
SMILES | VIM-2 inhibitor | NS3 helicase inh | IMP-1 inh | FID counter
COc1ccc(NC(=O)NCc2cccnc2)c(OC)c1 | 0.0 | 6.6 | 15.6* | -3.8
CC(=NCCCn1ccnc1)C1=C(O)c2ccccc2C1=O | 11.8* | -4.8 | -4.5 | 0.6
COC(=O)c1ccc(N2CCN(c3ccccc3)CC2)nc1 | -2.3 | -7.3 | 0.2 | -24.6
COC(=O)c1ccccc1NC(=S)NC(=O)c1ccccc1 | -1.3 | 0.6 | 4.7* | -0.5
CC1Cc2ccccc2N1C(=O)CCn1cccn1 (configuration not stated) | -3.2 | 0.6 | -4.0 | -6.5
Cc1cc(OCC(=O)NCc2ccccn2)c2c(C)c(C)c(=O)oc2c1 | 9.0* | -4.4 | -0.3 | -31.2
O=C(Cc1cccs1)NCc1ccccc1Br | 2.5 | 19.1 | 1.4 | -15.1
O=C(CC(C(=O)O)c1cccc(Cl)c1)c1ccccc1 (configuration not stated) | 10.6* | 7.8 | -0.3 | -14.2
Cc1[nH][nH]c(=O)c1[C@@H](c1ccccc1[N+](=O)[O-])C(C#N)C#N | -0.4 | -8.6 | -2.3 | -2.0
Cn1c2ccc(F)cc2c2nc3ccccc3nc21 | 7.9* | 7.4 | -3.1 | -9.8
CC(C)(C)c1cc[n+](C2=C([O-])c3ccccc3C(=O)/C2=N\S(=O)(=O)c2cccs2)cc1 | 3.3 | 15.3 | 7.0* | 3.6
COc1ccc(/C=N/n2cncn2)cc1Cn1cc([N+](=O)[O-])cn1 | -0.4 | 8.1 | -2.0 | -5.2
Cc1scc(C(=O)N/N=C/c2ccco2)c1C | -2.4 | 0.6 | -2.1 | -4.1
CCN(CC)c1ccc(C=C(c2nnnn2-c2ccc(C)cc2)c2nnnn2-c2ccc(C)cc2)cc1 | -3.3 | -9.4 | 52.1* | 0.9
COc1ccc(CC(=O)O/N=C(\N)Cc2ccc([N+](=O)[O-])cc2)cc1 | -1.9 | 14.9 | -1.2 | -4.7
CCCCOc1ccc(-c2nc(SCC(N)=O)n[nH]2)cc1 | 0.0 | 0.6 | 5.2* | -2.3
CCOc1ccccc1/C=C/C(=O)NCC(=O)N1CCC(N(C)C2CCCCC2C)CC1 (configuration not stated) | 1.7 | -5.4 | -0.8 | 18.9
COc1ccccc1-n1c(C)c2c(OC)cccc(=O)c2c1C | 9.2* | 14.1 | 1.0 | -13.6
Cc1c(CCC(=O)NCCCn2ccnc2)c(=O)oc2c(C)c3oc4c(c3cc12)CCCC4 | 9.6* | -97.5 | -3.2 | -1.7
O=C(Nc1ccc(Cl)cc1)c1cccnc1N1CCCCC1 | -0.3 | -1.9 | 20.3* | -13.1
COC(=O)C1=C(C)NC(C)=C(C(=O)OC)C1c1ccc(-c2cc(Cl)ccc2Cl)o1 | -3.0 | 15.3 | -0.1 | -2.0
Cc1cccc(NC(=O)CCNC(=O)c2ccccc2)c1 | 0.6 | 0.0 | -2.4 | -4.7
CCOC(=O)C1CCN(c2cc3c(cc2NC(=O)c2ccccc2F)n(C)c(=O)n3C)CC1 | 1.2 | -9.2 | 17.6* | -19.8
CCOc1cc(C2C(C#N)=C(N)Oc3n[nH]c(C)c32)ccc1OCCN1CCOCC1 (configuration not stated) | 1.3 | -4.7 | -1.0 | -1.9
Cc1cccc(-c2cc3nc(-c4ccccc4)cc(=O)n3[nH]2)c1 | -4.9 | 3.1 | -2.3 | -14.3
Cc1oc(-c2cccc(Cl)c2)nc1CN1CCC(C(=O)NCc2ccco2)CC1 | 1.8 | -24.4 | -0.2 | 22.7
N#CC1=C(N)OC2=C(CC/C2=C\c2ccccc2)C1c1ccccc1 (configuration not stated) | -2.3 | 29.6 | 5.2* | -26.9
O=C(CC(C(=O)O)c1ccc(Cl)cc1)c1ccc(Br)cc1 (configuration not stated) | 0.8 | 12.5 | -1.3 | -22.8
COc1ccc(-n2ccnc(SCC(=O)NC3CCCC3)c2=O)cc1 | 3.0 | 26.2 | 4.6* | -24.0
COCCNC(=S)N/N=C(\C)c1ccc(O)cc1 | -6.3 | 8.0 | -3.0 | -5.3
